Measurements: ChEMBL document CHEMBL2331556, “Evidence for the involvement of descending pain-inhibitory mechanisms in the antinociceptive effect of hecogenin acetate” (J Nat Prod, 2013)
Active and inactive are the calls of the source.

Columns and labels:
Mus musculus [1] = test: Antinociceptive activity in Swiss webster mouse assessed as increase in latency response at 5 mg/kg sc administered 40 mins prior to test measured for 3 hrs by warm water-tail flick test; type: functional, organism-based; set-up: dose 5 mg/kg
Outline: (§1)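 Mice habituated to a restraint cylinder 20 min/day for 5 days. Tail tip (2 cm) immersed in 50 ± 0.5 °C water; tail-withdrawal latency recorded, 16 s cut-off. Latency taken at baseline and up to 7 h after dosing. Vehicle Tween 20 5%. Means ± SEM, n = 6 mice/group; repeated-measures two-way ANOVA with Bonferroni post hoc.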

Mus musculus [2] = test: Toxicity in Swiss webster mouse assessed as decrease in time stayed on rotarod at 10 mg/kg, ip measured after 30 mins by rotarod test; type: organism-based; set-up: dose 10 mg/kg, route intraperitoneal; details: in vivo, 0.5 h
Mus musculus [3] = test: Antinociceptive activity in Swiss webster mouse assessed as latency response at 40 mg/kg, ip administered 15 mins after 0.5 mg/kg, sc kappa-opioid receptor antagonist, nor-BNI challenge measured up to 7 hrs by warm water-tail flick test; type: functional, organism-based; outline: as §1
Mus musculus [4] = test: Antinociceptive activity in Swiss webster mouse assessed as latency response at 40 mg/kg, ip administered 30 mins after 2 mg/kg, ip KATP channel blocker, glibenclamide challenge measured up to 7 hrs by warm water-tail flick test; type: functional, organism-based; outline: as §1
Mus musculus [5] = test: Antinociceptive activity in Swiss webster mouse assessed as latency response at 40 mg/kg, ip administered 5 mins after 3 mg/kg, sc delta-opioid receptor antagonist, naltrindole challenge measured up to 7 hrs by warm water-tail flick test; type: functional, organism-based; outline: as §1
Mus musculus [6] = test: Antinociceptive activity in ip dosed Swiss webster mouse assessed as increase in latency response […] by warm water-tail flick test; type: functional, organism-based
Mus musculus [7] = test: Antinociceptive activity in Swiss webster mouse assessed as latency response at 40 mg/kg, ip administered 15 mins after 5 mg/kg, ip nonselective opioid receptor antagonist, naloxone challenge measured up to 7 hrs by warm water-tail flick test; type: functional, organism-based; outline: as §1
Mus musculus [8] = test: Activation of neurons in Swiss webster mouse periaqueductal gray assessed as increase in number of Fos-positive cells at 5 to 40 mg/kg, ip measured after 2 hrs by immunohistochemical analysis; type: functional, organism-based
Outline: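 Mice given 5, 10, 20 or 40 mg/kg ip or vehicle, perfused 2 h later. Frozen 20 μm transverse periaqueductal gray sections: PBS washes, 0.1 M glycine, blocked in 1% BSA, overnight rabbit anti-Fos, then 1 h Alexa Fluor 594 anti-rabbit. No-primary control included. Fos-positive cells counted; n = 6/group; ANOVA with Tukey post hoc.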

Mus musculus [9] = test: Toxicity in Swiss webster mouse assessed as effect on motor performance at 40 mg/kg, ip measured after 30 mins by rotarod test; type: organism-based; set-up: dose 40 mg/kg, route intraperitoneal; details: in vivo, 0.5 h
Outline: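 Rotarod. Mice pre-selected 24 h earlier; those failing to stay on the bar for two consecutive 120 s periods were excluded. Dosing ip: test agent 40 mg/kg, or vehicle (Tween 20 5%, 200 μL). Time on rod recorded up to 120 s and reported as group mean time (s). n = 6/group; ANOVA with Tukey post hoc.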

Mus musculus [10] = test: Antinociceptive activity in Swiss webster mouse assessed as latency response at 40 mg/kg, ip administered 30 mins prior to 1 mg/kg, ip mu-opioid receptor antagonist, CTOP challenge measured up to 7 hrs by warm water-tail flick test; type: functional, organism-based; outline: as §1

Which Activity (Mus musculus [1]) does the source give for `CN1CC[C@]23c4c5ccc(O)c4O[C@H]2[C@@H](O)C=C[C@H]3[C@H]1C5` here?
Its Activity is “Active”.

How did the Activity (Mus musculus [2]) turn out when `CN1C(=O)CN=C(c2ccccc2)c2cc(Cl)ccc21` [DIAZEPAM] was run?
Its Activity is “Toxic”.

Which Activity (Mus musculus [3]) does the source give for `CC(=O)O[C@H]1CC[C@@]2(C)[C@@H](CC[C@@H]3[C@@H]2CC(=O)[C@]2(C)[C@@H]4[C@H](C[C@@H]32)O[C@]2(CC[C@@H](C)CO2)[C@H]4C)C1` [HECOGENIN ACETATE] here?
The Activity was “inactive”.

And the Activity (Mus musculus [4])?
Its Activity is “inactive”.

What about the Activity (Mus musculus [5]) of the same molecule?
Its Activity is “inactive”.

And the Activity (Mus musculus [6])?
The Activity was “Dose-dependent effect”.

And the Activity (Mus musculus [7])?
Its Activity is “inactive”.

And the Activity (Mus musculus [8])?
The Activity was “Active”.

What about the Activity (Mus musculus [9]) of the same molecule?
Its Activity is “Non-toxic”.

And the Activity (Mus musculus [10])?
The Activity was “inactive”.
